Consider 30 molecules from PubChem BioAssay AID652011 (Sanford-Burnham Center for Chemical Genomics, 2013).

Molecules are shown by their SMILES. Where “and” joins values, the source holds several entries; their conditions need not be identical. Equal values may be shown once.

Chain of Hypoxia-inducible factor 1-alpha (Homo sapiens) (Q16665 whole entry, looked up): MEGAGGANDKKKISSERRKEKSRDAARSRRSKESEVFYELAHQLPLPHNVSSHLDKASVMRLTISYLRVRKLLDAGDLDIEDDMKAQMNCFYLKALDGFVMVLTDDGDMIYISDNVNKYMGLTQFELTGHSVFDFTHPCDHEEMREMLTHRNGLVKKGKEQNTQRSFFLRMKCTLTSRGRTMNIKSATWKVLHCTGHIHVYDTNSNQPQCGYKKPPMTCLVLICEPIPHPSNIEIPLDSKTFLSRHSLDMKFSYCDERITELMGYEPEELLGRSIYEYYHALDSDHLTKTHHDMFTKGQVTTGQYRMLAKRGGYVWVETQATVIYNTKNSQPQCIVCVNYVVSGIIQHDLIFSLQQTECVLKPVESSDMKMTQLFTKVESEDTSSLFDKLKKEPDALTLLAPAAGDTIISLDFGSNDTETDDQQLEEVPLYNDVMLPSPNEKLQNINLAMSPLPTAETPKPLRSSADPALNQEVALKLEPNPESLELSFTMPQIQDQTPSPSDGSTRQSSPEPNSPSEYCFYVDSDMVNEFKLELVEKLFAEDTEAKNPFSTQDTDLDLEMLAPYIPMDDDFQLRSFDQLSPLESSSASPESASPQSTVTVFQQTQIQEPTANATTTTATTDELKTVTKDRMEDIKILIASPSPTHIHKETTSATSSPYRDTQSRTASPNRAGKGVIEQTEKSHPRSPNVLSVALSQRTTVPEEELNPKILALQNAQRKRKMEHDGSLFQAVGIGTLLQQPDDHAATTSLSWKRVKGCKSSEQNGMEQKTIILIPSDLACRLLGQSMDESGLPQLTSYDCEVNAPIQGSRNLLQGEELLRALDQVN

The experiment addresses Hypoxia-inducible factor 1-alpha (Homo sapiens) (UniProt Q16665). Put plainly: HIF-1a and HIF-2a reporter inhibitors, SAR follow-up, cell-based, luminescence, MIAPaCa-2, 786-0, panel (AID 652011). Conditions: MIAPaCa-2/PANC HIF reporter, luciferase luminescence, desferoxamine, overnight, HIF1a, run 2; at 99 µM (top of the series). In outline:
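Probe or stimulus: desferoxamine stimulus / Schedule: overnight compound incubation at 37 °C, 10 min reagent / Dosing: compounds from 10 mM and 0.3125 mM stocks, 1% DMSO final / Signal: luciferase luminescence with One-Glo reagent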
For `CCNC(=O)CCc1nc(-c2ccc(OCC)cc2)no1`, the inhibition is -42.2%. As for `CN(C)C(=O)CCc1nc(-c2ccc(C(C)(C)C)cc2)no1`, the inhibition was -8.56% and -52.1%. For `CCNC(=O)CCc1nc(-c2cccc(OC)c2)no1`, the inhibition was -31.4%. Regarding `O=C(CCc1nc(-c2ccccc2)no1)NC1CC1`, the inhibition is -23.4%. Turning to `CNC(=O)CCc1nc(-c2ccc(Cl)cc2)no1`, the inhibition was -33.8%. Take `CCNC(=O)CCc1nc(-c2ccccc2C)no1`: the inhibition was -28.2%. As to `CCc1ccc(-c2noc(CCC(=O)NC(C)(C)C)n2)cc1`, the inhibition is -0.564%.

In the case of `CC(C)CNC(=O)CCc1nc(-c2ccc(C(C)(C)C)cc2)no1`, the inhibition was found to be 2.19%. `CCc1ccc(-c2noc(CCC(=O)NC(C)CC)n2)cc1` (stereo not given): the inhibition was -24.3%. For `CCNC(=O)CCc1nc(-c2ccc(CC)cc2)no1`, the inhibition was -31.3%. In the case of `COc1ccccc1NC(=O)CCc1nc(-c2ccc(C(C)(C)C)cc2)no1` it was 81.3%; in that of `CCNC(=O)CCc1nc(-c2ccc(C(C)(C)C)cc2)no1`, 10.5% and -4.06%; in that of `CC(C)(C)NC(=O)CCc1nc(-c2ccc(C(C)(C)C)cc2)no1`, 96.7%. In the case of `CCOc1ccc(-c2noc(CCC(=O)O)n2)cc1` it was 70.3%. Regarding `O=C(O)CCc1nc(-c2ccccc2)no1`, the inhibition came out at 16.7%. Regarding `CCOc1ccccc1NC(=O)CCc1nc(-c2ccc(C(C)(C)C)cc2)no1`, the inhibition stood at 60%. Next, `C=CCNC(=O)CCc1nc(-c2ccc(C(C)(C)C)cc2)no1`: 34.7%. `CC(C)(C)c1ccc(-c2noc(CCC(=O)Nc3cccc([N+](=O)[O-])c3)n2)cc1`: the inhibition worked out at 91.4%. For the molecule `CC(C)(C)c1ccc(-c2noc(CCC(=O)NCc3ccco3)n2)cc1`, the inhibition is 93.7% and 85.5%.

As to `CNC(=O)CCc1nc(-c2ccc(F)cc2)no1`, the inhibition is -36.7%. As for `CC(C)(C)c1ccc(-c2noc(CCC(=O)NC3CC3)n2)cc1`, the inhibition is -29.7%.

For the molecule `CCC(C)NC(=O)CCc1nc(-c2ccc(C(C)C)cc2)no1` (stereo not given), the inhibition was -0.644%. Take `CCc1ccc(-c2noc(CCC(=O)NC3CC3)n2)cc1`: the inhibition was -49.4%.

Turning to `CC(C)(C)c1ccc(-c2noc(CCC(=O)NCC3CCCO3)n2)cc1` (stereo not given), the inhibition came out at 8.05%.

`CCNC(=O)CCc1nc(-c2ccccc2)no1`: the inhibition is -23.4%. On to `CNC(=O)CCc1nc(-c2ccccc2)no1`, for which the inhibition is -20.8% and 17.9%. For `CC(C)(C)c1ccc(-c2noc(CCC(=O)N3CCOCC3)n2)cc1`, the inhibition is -1.55%. Regarding `CCN(CC)C(=O)CCc1nc(-c2ccc(C(C)(C)C)cc2)no1`, the inhibition is 27.4% and 77.3%. As for `CNC(=O)CCc1nc(-c2ccc(C(C)(C)C)cc2)no1`, the inhibition came to 18.4%. As for `CNC(=O)CCc1nc(-c2ccc(C(C)C)cc2)no1`, the inhibition was -35.5%.

A word on the inhibition: it is the relative decrease from the control value, in per cent.
